In brackets after ≈: the same amount, converted by molar mass.
What was measured:
[1] = tested on: MCF7; assay: Cytotoxicity against human MCF7 cells by SRB assay; assay type: functional, cell-based
How it was run: (§1)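 Sulforhodamine B assay following a previously described protocol, run on three human tumour lines: MCF-7 (breast adenocarcinoma), NCI-H460 (non-small-cell lung cancer) and SF-268 (glioma). Activity was reported as IC50.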

[2] = tested on: NCI-H460; assay: Cytotoxicity against human NCI-H460 cells by SRB assay; assay type: functional, cell-based; how it was run: as §1
[3] = tested on: SF-268; assay: Cytotoxicity against human SF268 cells by SRB assay; assay type: functional, cell-based; how it was run: as §1
[4] = tested on: Candida albicans; assay: Antifungal activity against Candida albicans ATCC 10231 after 18 hrs by broth microdilution method; assay type: functional; conditions: ATCC 10231, 18 h
How it was run: (§2)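 Broth microdilution. Pre-cultures were grown 16 h on a rotary shaker: the bacteria at 37 °C and C. albicans at 28 °C. Each was adjusted with sterile medium to OD600 0.04–0.06, diluted a further 10-fold, and dispensed to plates. Compounds were serially diluted from 64 to 0.125 μg/mL in duplicate. OD600 was read after 18 h. MIC was the lowest concentration completely inhibiting visible growth, taken from two independent experiments.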

[5] = tested on: Bacillus subtilis; assay: Antibacterial activity against Bacillus subtilis SCSIO BS01 after 18 hrs by broth microdilution method; assay type: functional; conditions: SCSIO BS01, 18 h; how it was run: as §2
[6] = tested on: Bacillus thuringiensis; assay: Antibacterial activity against Bacillus thuringiensis SCSIO BT01 after 18 hrs by broth microdilution method; assay type: functional; conditions: SCSIO BT01, 18 h; how it was run: as §2
[7] = tested on: Staphylococcus aureus; assay: Antibacterial activity against Staphylococcus aureus ATCC 29213 after 18 hrs by broth microdilution method; assay type: functional; conditions: ATCC 29213, 18 h; how it was run: as §2
[8] = tested on: Escherichia coli; assay: Antibacterial activity against Escherichia coli ATCC 25922 after 18 hrs by broth microdilution method; assay type: functional; conditions: ATCC 25922, 18 h; how it was run: as §2

Compound: CC(C)C(=O)O[C@@H]1c2c(cc(O)c3c2C(=O)c2cccc(O)c2-3)C(=O)[C@@]2(C)O[C@@H]12 [FLUOSTATIN D]
- IC50 [1]: > 100 µM
- IC50 [2]: > 100 µM
- IC50 [3]: > 100 µM
- MIC [4]: > 64 µg/mL
- MIC [5]: > 64 µg/mL
- MIC [6]: > 64 µg/mL
- MIC [7]: > 64 µg/mL
- MIC [8]: > 64 µg/mL

Compound: C[C@]1(Cl)C(=O)c2cc(O)c3c(c2[C@@H](O)[C@@H]1O)C(=O)c1cccc(O)c1-3 [FLUOSTATIN E]
- IC50 [1]: > 100 µM
- IC50 [2]: > 100 µM
- IC50 [3]: > 100 µM
- MIC [4]: > 64 µg/mL
- MIC [5]: > 64 µg/mL
- MIC [6]: > 64 µg/mL
- MIC [7]: > 64 µg/mL
- MIC [8]: > 64 µg/mL

Compound: CO[C@@H]1c2c(cc(O)c3c2C(=O)c2cccc(O)c2-3)C(=O)[C@@]2(C)O[C@@H]12 [FLUOSTATIN F]
- IC50 [1]: > 100 µM
- IC50 [2]: > 100 µM
- IC50 [3]: > 100 µM
- MIC [4]: > 64 µg/mL
- MIC [5]: > 64 µg/mL
- MIC [6]: > 64 µg/mL
- MIC [7]: 32 µg/mL (≈ 94.6 µM)
- MIC [8]: > 64 µg/mL

Compound: CC(C)C(=O)O[C@@H]1c2c(cc(O)c3c2C(=O)c2cccc(O)c2-3)C(=O)[C@H](C)[C@H]1O [FLUOSTATIN I]
- IC50 [1]: > 100 µM
- IC50 [2]: > 100 µM
- IC50 [3]: > 100 µM
- MIC [4]: > 64 µg/mL
- MIC [5]: > 64 µg/mL
- MIC [6]: > 64 µg/mL
- MIC [7]: > 64 µg/mL
- MIC [8]: > 64 µg/mL

Compound: CCC(C)C(=O)O[C@@H]1c2c(cc(O)c3c2C(=O)c2cccc(O)c2-3)C(=O)[C@@]2(C)O[C@@H]12 (some centres not stated) [FLUOSTATIN J]
- IC50 [1]: > 100 µM
- IC50 [2]: > 100 µM
- IC50 [3]: > 100 µM
- MIC [4]: > 64 µg/mL
- MIC [5]: > 64 µg/mL
- MIC [6]: > 64 µg/mL
- MIC [7]: > 64 µg/mL
- MIC [8]: > 64 µg/mL

Compound: C[C@]1(O)C=Cc2c(cc(O)c3c2C(=O)c2cccc(O)c2-3)C1=O [FLUOSTATIN K]
- IC50 [1]: > 100 µM
- IC50 [2]: > 100 µM
- IC50 [3]: > 100 µM
- MIC [4]: > 64 µg/mL
- MIC [5]: > 64 µg/mL
- MIC [6]: > 64 µg/mL
- MIC [7]: > 64 µg/mL
- MIC [8]: > 64 µg/mL

Compound: C[C@]12O[C@H]1[C@H](O)c1c(cc(O)c3c1C(=O)c1cccc(O)c1-3)C2=O [FLUOSTATINS C]
- IC50 [1]: > 100 µM
- IC50 [2]: > 100 µM
- IC50 [3]: > 100 µM
- MIC [4]: > 64 µg/mL
- MIC [5]: > 64 µg/mL
- MIC [6]: > 64 µg/mL
- MIC [7]: 16 µg/mL (≈ 49.3 µM)
- MIC [8]: > 64 µg/mL

Compound: Cc1cc(O)c2c3c(ncc2c1)C(=O)c1c(O)cccc1C3=O [PHENANTHROVIRIDONE]
- IC50 [1]: 0.17 µM
- IC50 [2]: 2.18 µM
- IC50 [3]: 0.09 µM
- MIC [4]: > 64 µg/mL
- MIC [5]: 64 µg/mL (≈ 210 µM)
- MIC [6]: 4 µg/mL (≈ 13.1 µM)
- MIC [7]: 0.25 µg/mL (≈ 0.819 µM)
- MIC [8]: 32 µg/mL (≈ 105 µM)

Compound: C[C@]1(O)CC(=O)c2c(cc(O)c3c2C(=O)c2cccc(O)c2C3=O)C1 [RABELOMYCIN]
- IC50 [1]: 4.28 µM
- IC50 [2]: 9.91 µM
- IC50 [3]: 5.54 µM
- MIC [4]: > 64 µg/mL
- MIC [5]: 16 µg/mL (≈ 47.3 µM)
- MIC [6]: 8 µg/mL (≈ 23.6 µM)
- MIC [7]: 1 µg/mL (≈ 2.96 µM)
- MIC [8]: 16 µg/mL (≈ 47.3 µM)

Source: ChEMBL document CHEMBL2163340, “Fluostatins I-K from the South China Sea-derived micromonospora rosaria SCSIO N160” (J Nat Prod, 2012)
